High-throughput results: PubChem, several laboratories
ARNT-TACC3 inh – disruptors of human ARNT/TACC3 interaction. AlphaScreen His-ARNT PAS-B/GST-TACC3 binding, luminescence; TACC3 fragment carries E629A point mutation. inhibition, % at 9.99 µM. 390,000 compounds, 0.66% hits. AID 623870;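 active = mean inhibition of replicates at least 50% and at least half of replicates each reaching 50%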;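 also: 0% = complete ARNT plus TACC3 wells and 100% = ARNT alone without TACC3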
HTRA1 inhibitor – blocks human HTRA1 serine peptidase; Q92743; recombinant HTRA1, FP-rhodamine activity-based probe, fluorescence polarization; inhibition, % at 5.96 µM; 340,000 compounds, 0.5% hits; AID 504803; in the data active = inhibition above about 36%;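 also: 0% = enzyme with DMSO and 100% = wells lacking enzyme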
mABHD4 FP – inhibits mouse alpha/beta hydrolase domain 4; Q8VD66; purified mABHD4, FP-Rh probe fluorescence polarization; inhibition, % at 8.92 µM; 370,000 compounds, 0.54% hits; AID 720543;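 active = inhibition exceeding the mean over every tested compound plus 3 SD, cut at about 30% in these data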;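 also: 0% = plate median of compound wells and 100% = S159A mutant with DMSO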
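Test system: mouse ABHD4 enzyme, wild type. Reagent: FP-Rh fluorescent activity-based probe, added after compound pre-incubation. Timing: pre-incubation 45 min, probe exposure 60 min, at 25 °C. Technique: FP readout, ex 525 nm / em 598 nm. Benchmarks: high control S159A mutant with DMSO, low control median of compound wells.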
SIAE inh – human SIAE inhibition, primary screen; SIAE FP-Rh probe binding, fluorescence polarization; Q9HAT2; 370,000 compounds, 0.69% hits; inhibition, % at 9.66 µM;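 active = inhibition above a cutoff: mean of compounds within the control limits plus 3 SD of those, cut at about 17% in these data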;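 also: 0% = plate median of compound wells and 100% = probe without SIAE protein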
Target sequence (Q9HAT2 whole entry, looked up): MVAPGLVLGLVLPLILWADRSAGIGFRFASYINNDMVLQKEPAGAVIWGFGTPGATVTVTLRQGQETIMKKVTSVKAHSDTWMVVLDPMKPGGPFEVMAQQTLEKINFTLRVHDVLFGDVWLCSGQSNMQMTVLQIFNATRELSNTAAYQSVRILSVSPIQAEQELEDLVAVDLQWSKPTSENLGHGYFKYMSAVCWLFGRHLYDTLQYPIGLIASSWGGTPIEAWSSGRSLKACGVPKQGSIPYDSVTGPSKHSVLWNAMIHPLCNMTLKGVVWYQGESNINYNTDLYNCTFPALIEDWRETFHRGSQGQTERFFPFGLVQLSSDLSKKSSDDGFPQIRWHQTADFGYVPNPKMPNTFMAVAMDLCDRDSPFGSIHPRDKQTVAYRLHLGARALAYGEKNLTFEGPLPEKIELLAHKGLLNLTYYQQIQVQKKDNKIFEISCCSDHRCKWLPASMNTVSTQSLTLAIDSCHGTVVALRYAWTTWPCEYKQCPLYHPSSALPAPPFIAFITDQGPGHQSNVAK
TCR CD3 inh – blocks the human TCR-CD3 interaction | 360,000 compounds, 0.37% hits | TAMRA-labeled TCR probe fluorescence, biochemical | inhibition, % at 9.4 µM; in the data active = inhibition above about 19%;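 also: recombinant mutant TCR 2C K166C tagged with TAMRA read by polarization; 0% = receptor in buffer alone and 100% = receptor with positive control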
SIAE inh conf – confirmation of human SIAE inhibitors; SIAE FP-Rh activity-based probe, fluorescence polarization; inhibition, % at 9.66 µM; 2,300 compounds, 13% hits; shares compounds with SIAE inh;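 active = mean inhibition of the replicates above the hit cutoff set in the primary screen, cut at about 17% in these data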;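 also: 0% = SIAE with DMSO and probe and 100% = probe without SIAE; inhibitors lower polarization as more probe stays unbound to SIAE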
* hit, by the source's call; x = not tested or not shown. An excerpt weighted towards active compounds, which were near 1.8% of everything screened.

SMILES | ARNT-TACC3 inh | HTRA1 inhibitor | mABHD4 FP | SIAE inh | TCR CD3 inh | SIAE inh conf
Cc1nnc(N/N=C/c2c(O)n(-c3cccc(C(F)(F)F)c3)c(=O)c3ccccc23)[nH]c1=O | x | x | 0 | 8 | 7 | x
CN(C)CC(=O)N1[C@@H](C#N)[C@H](c2ccc(-c3ccccc3F)cc2)[C@@H]1CO | 0 | x | x | x | x | x
NC(=O)c1ccc(NC(=O)c2cc(S(=O)(=O)N3CCCCC3)ccc2N2CCOCC2)cc1 | 4 | -3 | 5 | 21* | -1 | -3
Cc1ccc(S(=O)(=O)NNC(=O)c2c(O)c3ccccc3[nH]c2=O)cc1 | -3 | 0 | -5 | 4 | 16 | x
COc1cccc(C2C3=C(CCCC3=O)Nc3[nH]n(-c4ccccc4)c(=O)c32)c1 (configuration not stated) | -22 | 6 | -4 | 19* | 8 | 1
C[C@@H]1CN([C@H](C)CO)S(=O)(=O)c2ccc(C#C[C@@H](C)O)cc2O[C@@H]1CN(C)C(=O)c1ccccc1 | -2 | x | x | x | x | x
O=C(CCNC(=O)c1ccco1)Nc1ccc(OC(F)F)c(Cl)c1 | -2 | -8 | -4 | 41* | 6 | 0
COc1cc2[nH]c3c(Cl)ncnc3c2cc1OC | 20 | -3 | 4 | -1 | -6 | x
CC1=NN(c2cccc([N+](=O)[O-])c2)C(=O)C1 | x | -12 | 6 | 17* | 1 | 2
COc1ccc(N=Nc2c(N)n[nH]c2N)cc1 | -3 | 1 | -1 | 22* | 6 | 1
CCC(=O)N1[C@@H]2c3ccc(C4=CCCC4)c(=O)n3C[C@@H]2[C@@H](CO)[C@@H]1C(=O)Nc1ccccc1 | 6 | x | x | x | x | x
C[C@@H]1CN([C@H](C)CO)C(=O)Cc2cc(NC(=O)C3CCCCC3)ccc2O[C@@H]1CN(C)C(=O)NC1CCCCC1 | -5 | x | x | x | x | x
C[C@@H]1CN([C@@H](C)CO)C(=O)Cc2cc(NC(=O)c3ccncc3)ccc2O[C@H]1CN(C)Cc1ccccc1 | 25 | x | x | x | x | x
CCCN1[C@H](C(=O)N2CCOCC2)[C@@H](CO)[C@@H]2Cn3c(ccc(-c4ccncc4)c3=O)[C@@H]21 | -6 | x | x | x | x | x
CCOC(=O)c1c[nH]n(-c2ccccc2)c1=O | 0 | 2 | 10 | 12 | 4 | x
O=C(C[C@@H]1CC[C@@H](NC(=O)Nc2cc(F)ccc2F)[C@H](CO)O1)NCc1ccc2c(c1)OCO2 | 8 | x | x | x | x | x
O=C(Cc1ccccc1)Nc1nnc(-c2ccccc2)o1 | 17 | 8 | 1 | 1 | -6 | x
CCOc1ccc2nc(NC(=O)Nc3cccs3)sc2c1 | 6 | 3 | 16 | 34* | -1 | 9
CNC[C@H]1Oc2ccc(NC(=O)Cc3cn(C)c4ccccc34)cc2CC(=O)N([C@H](C)CO)C[C@H]1C | -7 | x | x | x | x | x
CCNC(=S)NNC(=O)c1cc(-c2cccc(OC)c2)nc2ccccc12 | 0 | 1 | 11 | 22* | 3 | 1
COC(=O)c1ccc(C(=O)OC)nc1 | -3 | 5 | -4 | 1 | 5 | x
C[C@H]1CN([C@@H](C)CO)C(=O)c2cc(NC(=O)Nc3ccccc3)ccc2O[C@@H]1CN(C)S(=O)(=O)c1ccccc1 | -1 | x | x | x | x | x
Cc1ccc(NC(=O)Cn2c(CCC(=O)O)ccc2-c2cccs2)cc1Cl | 3 | -24 | -2 | 126* | -4 | 1
O=C(C[C@@H]1C[C@@H]2c3cc(NC(=O)C4CCC4)ccc3O[C@@H]2[C@@H](CO)O1)NCC(F)(F)F | -3 | x | x | x | x | x
O=C(NC(=S)N1CCOCC1)c1cn(-c2ccccc2)nc1-c1ccc(F)cc1 | 8 | 5 | 3 | 28* | -6 | 0
SMILES | ARNT-TACC3 inh | HTRA1 inhibitor | mABHD4 FP | SIAE inh | TCR CD3 inh | SIAE inh conf
O=c1c2cn[nH]c2[nH]c(=S)n1-c1cccc2ccccc12 | -1 | -6 | 0 | 23* | 9 | 3
Nc1ccc(NC(=S)Nc2ccccc2)cc1 | x | 18 | 12 | 17* | 10 | 3
CCN(CC(=O)Nc1c(C(=O)OC)[nH]c2ccc(Cl)cc12)c1ccc2c(c1)OCO2 | -1 | 13 | 22 | 21* | -2 | 13
O=C(C[C@@H]1C[C@@H]2c3cc(NS(=O)(=O)c4ccc(F)cc4)ccc3O[C@@H]2[C@H](CO)O1)NCC1CC1 | -5 | x | x | x | x | x
O=C(CSc1nnc(SCc2ccccc2)s1)N/N=C/c1c[nH]c2ccccc12 | -4 | -4 | 6 | 1 | -3 | x
CC(=O)Nc1ccc(N2C(C(C)=O)=NN(c3ccc(Cl)cc3)C2c2sccc2C)cc1 (configuration not stated) | -6 | -6 | -8 | 21* | 3 | 5
CN(C)c1ccc2c(c1)[C@@H]1C[C@@H](CC(=O)NCc3ccccc3F)O[C@H](CO)[C@@H]1O2 | -5 | x | x | x | x | x
C[C@H]1CN([C@@H](C)CO)C(=O)c2cc(NC(=O)Nc3ccc(C(F)(F)F)cc3)ccc2O[C@H]1CN(C)S(=O)(=O)c1ccc(F)cc1 | -13 | x | x | x | x | x
CCC1(c2ccccc2)NC(=S)N(c2cccc(C)c2C)N1 (configuration not stated) | -7 | -4 | 3 | 17* | -2 | -5
COc1ccc2oc(=O)c(-c3csc(Nc4cccc(O)c4)n3)cc2c1 | -4 | -7 | 11 | 39* | 1 | -5
CCN1C(=O)[C@H]2[C@@H](c3ccc(C)cc3)N3C(=O)N(c4cccc(Cl)c4)C(=O)[C@@]3(C)[C@H]2C1=O | -1 | -8 | 1 | 23* | 7 | 4
c1ccc(OCCNc2nc(NCC3CC3)nc3cc(-c4ccccc4)sc23)cc1 | x | x | 15 | 22* | 2 | 21*
CC(C)N1CCC1(C)C(=O)Nc1ccc(-n2cccc2)cc1 (configuration not stated) | x | x | 3 | 0 | 1 | x
C[C@@H]1CN([C@H](C)CO)C(=O)Cc2cc(N(C)C)ccc2O[C@@H]1CN(C)C(=O)NC1CCCCC1 | 0 | x | x | x | x | x
CC(C)CCNC(=O)c1cccc(Cl)c1 | x | -1 | -6 | 0 | 2 | x
CCN(CC)S(=O)(=O)c1cc(Br)ccc1OC | -2 | 7 | -5 | 18* | -5 | 1
CO[C@H]1CN(C)C(=O)c2ccc(NS(=O)(=O)c3ccc(-c4ccccc4)cc3)cc2OC[C@@H](C)NC[C@H]1C | 0 | x | x | x | x | x
O=C(NNC(=O)c1ccc(O)cc1O)c1ccc(Cl)cc1 | x | 8 | 2 | 2 | 14 | x
O=C(N/N=C1/CC2CCC1C2)c1cc2ccccc2cc1O (configuration not stated) | 16 | 32 | 29 | 19* | 7 | -8
OC(c1ccc(CN2CCCCC2)cc1)c1ncc(-c2ccccc2)[nH]1 (configuration not stated) | x | x | 1 | 24* | -7 | -1
